IMP-1 inh: inhibitors of Pseudomonas aeruginosa IMP-1 metallo-beta-lactamase. 290,000 tested, 0.45% active. inhibition, % at 5.6 µM. AID 1556. purified IMP-1, nitrocefin hydrolysis, epi-absorbance fluorescence;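 active = inhibition above the mean plus 3 SD of all compounds in the same screening run, cut at about 4.5% in these data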
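Material – recombinant IMP-1 enzyme, purified · Amount – IMP-1 0.2 nM before substrate addition · Medium – HEPES buffer pH 7.1 with ZnSO4 and Brij 35 · Timing – 25 °C, 15 min preincubation, 25 min reaction · Measured by – plate fluorescence quenching by hydrolysis product, ex 480/em 530 nm · Read-out – percent enzyme inhibition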
HKDC1 inhibitor: inhibitors of human hexokinase HKDC1 | 340,000 tested, 0.16% active | AID 493160 | recombinant HKDC1, G6PDH/diaphorase resazurin coupled fluorescence | Q2TB90 | inhibition, % at 20 µM;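 active = inhibition above about 35% when tested at 20 µM, limit read from the data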
Target sequence (Q2TB90 whole entry, looked up): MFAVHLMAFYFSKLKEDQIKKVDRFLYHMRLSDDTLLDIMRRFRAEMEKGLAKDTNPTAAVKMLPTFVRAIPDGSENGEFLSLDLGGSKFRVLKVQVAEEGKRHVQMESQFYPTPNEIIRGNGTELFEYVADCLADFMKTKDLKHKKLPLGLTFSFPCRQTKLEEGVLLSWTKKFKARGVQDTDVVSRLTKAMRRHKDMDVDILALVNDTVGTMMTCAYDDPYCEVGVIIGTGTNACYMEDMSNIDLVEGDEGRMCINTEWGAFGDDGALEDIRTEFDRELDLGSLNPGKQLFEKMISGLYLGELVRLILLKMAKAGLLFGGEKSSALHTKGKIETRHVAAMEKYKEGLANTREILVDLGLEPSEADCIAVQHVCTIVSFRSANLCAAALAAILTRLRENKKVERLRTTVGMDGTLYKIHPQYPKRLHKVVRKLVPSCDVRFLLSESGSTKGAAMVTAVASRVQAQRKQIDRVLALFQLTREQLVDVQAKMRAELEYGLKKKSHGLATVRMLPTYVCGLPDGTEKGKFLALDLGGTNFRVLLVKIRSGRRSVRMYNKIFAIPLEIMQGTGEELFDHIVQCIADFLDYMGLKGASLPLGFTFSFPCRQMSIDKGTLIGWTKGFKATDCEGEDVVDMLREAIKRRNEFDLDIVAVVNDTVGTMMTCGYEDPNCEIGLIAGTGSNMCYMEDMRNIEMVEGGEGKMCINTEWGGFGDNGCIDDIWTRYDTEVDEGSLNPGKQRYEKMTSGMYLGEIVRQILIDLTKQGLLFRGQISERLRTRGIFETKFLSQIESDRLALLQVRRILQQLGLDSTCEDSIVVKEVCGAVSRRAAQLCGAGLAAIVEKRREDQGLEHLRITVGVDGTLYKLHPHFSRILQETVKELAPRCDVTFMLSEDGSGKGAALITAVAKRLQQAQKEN
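Assay system – recombinant HKDC1 (HK5) hexokinase enzyme, produced in-house · Input – HKDC1 at 5 µg/mL · Reagent – glucose plus 1 mM ATP as hexokinase substrates · Timing – 90 min reaction incubation at room temperature, dark · Measured by – G6PDH/diaphorase-coupled fluorescence, 1 mM NADP, 100 µM resazurin, 525/613 nm · Benchmarks – DMSO-enzyme wells negative, buffer-substituted wells positive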
ATG4B inh: ATG4B (human) cysteine protease inhibition | Q9Y4P1 | ATG4B cleavage of LC3-PLA2, NBD-HPC fluorescence, 1 h | inhibition, % at 8.33 µM | 340,000 tested, 0.51% active | AID 504462; in the data active = inhibition above about 40%
VIM-2 inhibitor: blocks Pseudomonas aeruginosa VIM-2 metallo-beta-lactamase; purified VIM-2, nitrocefin hydrolysis, epi-absorbance fluorescence; inhibition, % at 5.6 µM; 290,000 tested, 0.89% active;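 active = inhibition above the mean of all tested compounds plus 3 SD, cutoff set per screening run, cut at about 7.5% in these data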;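 also: red hydrolysis product quenches plate fluorescence so inhibitors raise well fluorescence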
MIN6 prolif: inducers of beta-cell replication in MIN6 cells; 330,000 tested, 0.29% active; AID 2380; MIN6 cells proliferation, ATPlite luminescence, 48 h; cells starved in 0.2% serum; 100% = growth in 10% serum; proliferation, % at 10 µM;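 active = compounds whose signal lies at least 3.5 SD above the mean of all wells on their plate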
PvdQ acylase: P. aeruginosa PvdQ acylase inhibition | 340,000 tested, 0.063% active | inhibition, % at 10 µM | purified PvdQ acylase, fluorescence plate reader; in the data active = inhibition above about 30%, passing the limit was not always enough
VIM-2 confirm: VIM-2 inhibition, confirmation assay; shares compounds with IMP-1 inh; purified VIM-2 enzyme, nitrocefin absorbance; inhibition, % at 5.6 µM; 200 tested, 73% active; AID 1860; in the data active = inhibition above about 8%
TEM-1 counter: blocks E. coli TEM-1 beta-lactamase, VIM-2 IMP-1 counter-screen | shares compounds with IMP-1 inh | 200 tested, 50% active | inhibition, % at 5.6 µM | nitrocefin absorbance inhibition; in the data active = inhibition above about 0.66%
IMP-1 confirm: confirmation of P. aeruginosa IMP-1 metallo-beta-lactamase inhibitors | shares compounds with IMP-1 inh | purified IMP-1 enzyme, absorbance substrate hydrolysis | inhibition, % at 5.6 µM | 200 tested, 60% active; in the data active = inhibition above about 4.9%
Hits are given with their value. In the library only some 2% were active in any assay of this set; here they are far more common.

Results for O=C(/C=C/c1cccc(Cl)c1)Nn1c(-c2cccs2)nc2ccccc2c1=O ?
IMP-1 inh: inactive; HKDC1 inhibitor: inactive; ATG4B inh: inactive; VIM-2 inhibitor: inactive; MIN6 prolif: inactive; PvdQ acylase: inactive

Results for COCCOc1ccc(C(F)(F)F)cc1NC(=O)CN1C(=O)NC2(CCCc3ccccc32)C1=O (stereo not drawn) ?
HKDC1 inhibitor: inactive; ATG4B inh: inactive; MIN6 prolif: inactive; PvdQ acylase: inactive

How did CC(=O)c1ccc(C(=O)Nc2sc3c(c2C(N)=O)CCN(Cc2ccccc2)C3)cc1 do in these assays?
IMP-1 inh: 5.5; VIM-2 inhibitor: 8.8; MIN6 prolif: inactive; PvdQ acylase: inactive; VIM-2 confirm: inactive; TEM-1 counter: 5.7; IMP-1 confirm: inactive

Results for Cc1ccc(/C=N/Nc2nncc(-c3ccccc3)n2)o1 ?
IMP-1 inh: inactive; HKDC1 inhibitor: inactive; ATG4B inh: inactive; VIM-2 inhibitor: inactive; MIN6 prolif: inactive; PvdQ acylase: inactive

How did c1csc(CCNc2ncnc3sc4c(c23)CCC4)c1 do in these assays?
HKDC1 inhibitor: inactive; ATG4B inh: inactive; MIN6 prolif: inactive; PvdQ acylase: inactive

What do the screens show for `Cc1cc(C)c2c(c1)/C(=c1/sc3n(c1=O)CN(c1ccccc1)CN=3)C(=O)N2`?
IMP-1 inh: inactive; HKDC1 inhibitor: inactive; ATG4B inh: inactive; VIM-2 inhibitor: inactive; MIN6 prolif: inactive; PvdQ acylase: inactive

How did COc1cc(OC)c(-c2c3cc(O)c(=O)cc-3oc3cc(O)c(O)cc23)cc1OC do in these assays?
IMP-1 inh: 7.0; HKDC1 inhibitor: inactive; ATG4B inh: inactive; VIM-2 inhibitor: 16; MIN6 prolif: inactive; PvdQ acylase: inactive; VIM-2 confirm: 49; TEM-1 counter: 75; IMP-1 confirm: 46

Results for CN1CCN(C2=CC3=CC(=C(C#N)C#N)CCC3CC2)CC1 (stereo not drawn) ?
IMP-1 inh: 66.6; HKDC1 inhibitor: inactive; ATG4B inh: inactive; VIM-2 inhibitor: 57.5; PvdQ acylase: inactive; VIM-2 confirm: 61.6; TEM-1 counter: 66.3; IMP-1 confirm: 63.3

What do the screens show for `CSc1sc(C(=O)N(C)C)c2c1S(=O)(=O)N(C)c1ccccc1-2`?
IMP-1 inh: inactive; HKDC1 inhibitor: inactive; ATG4B inh: inactive; VIM-2 inhibitor: inactive; MIN6 prolif: inactive; PvdQ acylase: inactive

What do the screens show for `CC(=O)Nc1ccc(N2C(=O)c3cccc4c(O)ccc(c34)C2=O)cc1`?
IMP-1 inh: 34; HKDC1 inhibitor: inactive; ATG4B inh: inactive; VIM-2 inhibitor: 40; MIN6 prolif: inactive; PvdQ acylase: inactive; VIM-2 confirm: 30; TEM-1 counter: 34; IMP-1 confirm: 28

What do the screens show for `NC(=S)c1cc2ccc(O)cc2oc1=O`?
IMP-1 inh: 4.5; HKDC1 inhibitor: inactive; ATG4B inh: inactive; VIM-2 inhibitor: inactive; PvdQ acylase: inactive; VIM-2 confirm: inactive; TEM-1 counter: inactive; IMP-1 confirm: inactive

How did N#CC(C#N)=C1C=C2C=C(N3CCOCC3)CCC2CC1 (stereo not drawn) do in these assays?
IMP-1 inh: 17.4; HKDC1 inhibitor: inactive; ATG4B inh: inactive; VIM-2 inhibitor: 19.6; PvdQ acylase: inactive; VIM-2 confirm: 64.4; TEM-1 counter: 75.9; IMP-1 confirm: 59.6

Results for COc1ccc(NC(=O)CCN2C(=O)c3ccccc3S2(=O)=O)c(OC)c1 ?
IMP-1 inh: inactive; HKDC1 inhibitor: inactive; ATG4B inh: inactive; VIM-2 inhibitor: inactive; MIN6 prolif: inactive; PvdQ acylase: inactive

How did CCOC(=O)C(=O)Nc1ccccc1C(=O)Nc1ccc(OC)cc1 do in these assays?
IMP-1 inh: inactive; HKDC1 inhibitor: inactive; ATG4B inh: inactive; VIM-2 inhibitor: inactive; MIN6 prolif: inactive; PvdQ acylase: inactive
